Experimental data gathered from unrelated publications.
Target: Serine/threonine-protein kinase 26 (STK26, Homo sapiens, UniProt Q9P289)

`N#CC1(c2ccccn2)CCN(Cc2cc(C(=O)O)c(=O)n3ccccc23)CC1` gave a remaining binding of 100% (cell-free assay, competition with immobilised ligand; 1 µM).
`Nc1ncc(-c2nc(N3CCOCC3)nc(N3CCOCC3)n2)c(C(F)F)n1` gave a remaining binding of 91% (binding, competition with immobilised ligand; 10 µM).
With `Cc1nn(C)cc1-c1nc2c(N3CCN(Cc4ccc(Cl)cc4)CC3)c(Cl)cnc2[nH]1` the remaining binding was 100% (binding, competition with immobilised ligand; 1 µM).
`COc1ncccc1-c1cnn2ccc(N3CCN(C(=O)OC(C)C)CC3)nc12` has a remaining binding of 92% (binding, competition with immobilised ligand; 1 µM).
`Cn1cc(-c2cc(F)cc(N3CCn4c(cc5c4CCCC5)C3=O)c2CO)cc(Nc2ccc(N3CCN(C4COC4)CC3)cn2)c1=O` gave an inhibition of 14% (enzyme activity, inhibitor; 0.1 µM).
The remaining activity of `CC(C)(C)c1cc(C=C(C#N)C#N)cc(Br)c1O` is reported as 95.2% (enzyme activity, inhibitor; 0.5 µM).
`Cn1cncc1[C@@](O)(COc1ccc(C#N)cc1-c1ccc(OC(F)(F)F)cc1)c1ccc(C#N)cc1` gave a remaining binding of 99% (cell-free assay, competition with immobilised ligand; 1 µM).
With `O=c1[nH]c2ccccc2n1C1CCN(Cc2ccc(-c3[nH]c4cc5ncnc5cc4nc3-c3ccccc3)cc2)CC1` the remaining signal was 102% (cell-free assay; 0.5 µM).
`CCN1CCN(Cc2ccc(NC(=O)c3ccc(C)c(/C=C/c4cnc5[nH]ccc5c4OC)c3)cc2C(F)(F)F)CC1` has an inhibition of -14.9% (target engagement in cells, inhibitor, chemoproteomics; A-375; 50 nM).
